Test results reported in BindingDB's records for doi:10.1016/j.bmc.2016.07.028 (Jagiellonian University Medical College, 2016).
Each block holds one molecule with its values, some of them ahead of it.

Assays:
Adenosine receptor A2a [1] = target: T1, Adenosine receptor A2a (Homo sapiens, UniProt P29274); test: Antagonist activity at human adenosine receptor A2a expressed in CHO cell membranes assessed as inhibition of NECA-induced cAMP accumulation measured as NECA EC50 at 7 uM incubated for 15 mins in presence of [3H]cAMP by liquid scintillation counting (Rvb = 77 nM)
T1 sequence (P29274 whole entry): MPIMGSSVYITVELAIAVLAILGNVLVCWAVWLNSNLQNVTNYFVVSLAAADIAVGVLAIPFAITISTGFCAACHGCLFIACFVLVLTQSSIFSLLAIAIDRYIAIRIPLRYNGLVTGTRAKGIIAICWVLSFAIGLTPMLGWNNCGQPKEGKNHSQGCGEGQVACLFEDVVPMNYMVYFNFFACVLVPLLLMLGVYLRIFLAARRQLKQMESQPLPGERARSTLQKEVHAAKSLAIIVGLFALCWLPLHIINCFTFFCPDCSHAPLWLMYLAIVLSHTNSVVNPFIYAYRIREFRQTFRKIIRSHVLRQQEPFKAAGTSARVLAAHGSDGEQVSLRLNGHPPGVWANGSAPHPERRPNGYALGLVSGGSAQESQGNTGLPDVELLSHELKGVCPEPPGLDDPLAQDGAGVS

Adenosine receptor A2b = target: T2, Adenosine receptor A2b (Homo sapiens, UniProt P29275); test: Antagonist activity at human adenosine receptor A2b expressed in CHO cell membranes assessed as inhibition of NECA-induced cAMP accumulation measured as NECA EC50 at 2 uM incubated for 15 mins in presence of [3H]cAMP by liquid scintillation counting (Rvb = 73 nM)
T2 sequence (P29275 whole entry): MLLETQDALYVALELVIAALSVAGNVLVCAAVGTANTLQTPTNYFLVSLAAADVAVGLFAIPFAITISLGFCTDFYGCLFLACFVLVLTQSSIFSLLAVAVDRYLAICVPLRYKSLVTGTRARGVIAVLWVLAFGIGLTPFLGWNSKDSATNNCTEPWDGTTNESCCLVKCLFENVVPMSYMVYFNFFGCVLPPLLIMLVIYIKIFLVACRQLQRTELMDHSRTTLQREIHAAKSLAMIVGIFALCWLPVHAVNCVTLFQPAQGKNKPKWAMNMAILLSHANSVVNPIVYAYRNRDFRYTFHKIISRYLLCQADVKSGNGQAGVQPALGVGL
Procedure, shortened: (§1)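 Stably transfected CHO cells (human A2A or A2B) grown in DMEM-F12 with 10% FCS at 37 °C, 5% CO2. The cells were seeded at 200,000/well, washed after 24 h and held 2 h in HBSS (pH 7.3) with 1 U/ml adenosine deaminase. Ro20-1724 was added to 40 µM final for 15 min, then NECA dilutions ± one fixed test concentration in 2.5% DMSO, in duplicate.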

Adenosine receptor A2a [2] = target: T1, Adenosine receptor A2a; test: Antagonist activity at human adenosine receptor A2a expressed in CHO cell membranes assessed as inhibition of NECA-induced cAMP accumulation measured as NECA EC50 at 5 uM incubated for 15 mins in presence of [3H]cAMP by liquid scintillation counting (Rvb = 68 nM); procedure, shortened: as §1

- EC50 (Adenosine receptor A2a [1]): 302 nM
SMILES: Cn1c(=O)c2c(nc3n2CCCN3CCc2ccc(O)cc2)n(C)c1=O [9-(4-hydroxyphenethyl)-1,3-dimethyl-6,7,8,9-tetrahydropyrimido[1,2-a]purine-2,4(1H,3H)-dione]

- EC50 (Adenosine receptor A2b): 335 nM
SMILES: CCCCn1c(=O)c2c(nc3n2CCCN3CCc2ccc(OCCN(CC)CC)cc2)n(CCCC)c1=O

- EC50 (Adenosine receptor A2a [2]): 460 nM
SMILES: CCN(CC)CCOc1ccc(CCN2CCCn3c2nc2c3c(=O)n(C)c(=O)n2C)cc1
